In ChEMBL document CHEMBL1138867, “Design, synthesis, potency, and cytoselectivity of anticancer agents derived by parallel synthesis from alpha-aminosuberic acid” (J Med Chem, 2006):
Calls of active or inactive are those of the source. No cut-off for these calls is given here.

How the values were obtained:
NFF = assay: Antiproliferative activity against human NFF cells; format: functional, cell-based
Procedure, shortened: (§1)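 Cells cultured in RPMI 1640 with 10% heat-inactivated FCS, 3 mM HEPES, 5% CO2, 37 °C; NFF are primary neonatal foreskin fibroblasts. Cells were seeded at 5 × 10^3/well and left to adhere overnight. They were exposed to compound for 24 h, then the medium was replaced and cells grown a further 72 h. Survival was read by SRB staining at 564 nm, giving IC50.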

MM96L [1] = assay: Antiproliferative activity against human MM96L cells; format: functional, cell-based; procedure, shortened: as §1
SK-MEL-28 = assay: Antiproliferative activity against human SK-Mel-28 cells; format: functional, cell-based; procedure, shortened: as §1
A549 [2] = assay: Antiproliferative activity against human A549 cells; format: functional, cell-based; procedure, shortened: as §1
DU-145 = assay: Antiproliferative activity against human DU145 cells; format: functional, cell-based; procedure, shortened: as §1
HOP-62 = assay: Antiproliferative activity against human HOP62 cells; format: functional, cell-based; procedure, shortened: as §1
HT-29 = assay: Antiproliferative activity against human HT29 cells; format: functional, cell-based; procedure, shortened: as §1
MCF7 = assay: Antiproliferative activity against human MCF7 cells; format: functional, cell-based; procedure, shortened: as §1
SK-MEL-5 = assay: Antiproliferative activity against human SK-Mel-5 cells; format: functional, cell-based; procedure, shortened: as §1
[3] = Antiproliferative activity against human H520 cells; format: functional, cell-based; settings: NCI-H520; procedure, shortened: as §1
T47D = assay: Antiproliferative activity against human T-47D cells; format: functional, cell-based; procedure, shortened: as §1
C180-13S = assay: Antiproliferative activity against human C180-13S cells; format: functional, cell-based; procedure, shortened: as §1
[4] = Antiproliferative activity against human JAM cells; format: functional, cell-based; procedure, shortened: as §1
PC-3 = assay: Antiproliferative activity against human PC3 cells; format: functional, cell-based; procedure, shortened: as §1
COLO 205 = assay: Antiproliferative activity against human Colo205 cells; format: functional, cell-based; procedure, shortened: as §1
A549 [5] = assay: Induction of p21 expression in human A549 cells after 24 hrs; format: functional, cell-based
Procedure, shortened: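 A549 cells were treated 24 h with 0.05, 0.5 or 5 µg/mL compound or vehicle. Lysates were made by sonication in 1% SDS/20% glycerol/10 mM Tris pH 7.4 buffer, and protein was quantified by BCA. Then 30 µg was run on 15% SDS-PAGE and immunoblotted for p21WAF1/Cip1 (1:1000), with GAPD (1:10 000) as reference, using chemiluminescence detection.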

A549 (Homo sapiens) = assay: Induction of p21 expression in human A549 cells
MM96L [6] = assay: Effect on cell morphology in human MM96L cells at 3 ug/mL after 24 hrs; format: functional, cell-based

SMILES | IC50 (NFF) [µM] | IC50 (MM96L [1]) [µM] | also measured
CN(C)c1ccc(NC(=O)[C@H](CCCCCC(=O)NO)NC(=O)/C=C/c2ccccc2)cc1 | 0.24 | 0.16 | 
O=C(/C=C/c1ccccc1)N[C@@H](CCCCCC(=O)NO)C(=O)Nc1cccc2cccnc12 | 1.24 | 0.021 | IC50 (SK-MEL-28): 0.037 µM; IC50 (A549 [2]): 0.073 µM; IC50 (DU-145): 0.03 µM; IC50 (HOP-62): 0.065 µM; IC50 (HT-29): 0.099 µM; IC50 (MCF7): 0.017 µM; IC50 (SK-MEL-5): 0.029 µM; IC50 [3]: 0.027 µM; IC50 (T47D): 0.02 µM; IC50 (C180-13S): 0.028 µM; IC50 [4]: 0.049 µM; IC50 (PC-3): 0.109 µM; IC50 (COLO 205): 0.141 µM
O=C(CCCCC[C@H](NC(=O)OCc1ccccc1)C(=O)NCc1ccccc1)NO | 1.52 | 1.52 | 
O=C(CCCCC[C@H](NC(=O)c1ccc(C(F)(F)F)cc1)C(=O)Nc1cccc2cccnc12)NO | 0.696 | 0.258 | 
O=C(CCCCC[C@H](NC(=O)c1cc2ccccc2[nH]1)C(=O)NC1(Cc2ccccc2)CCCC1)NO | 1.6 | 0.9 | 
O=C(CCCCC[C@H](NC(=O)c1cc2ccccc2[nH]1)C(=O)Nc1cccc2cccnc12)NO | 0.337 | 0.021 | Activity (A549 [5]): Active; IC50 (SK-MEL-28): 0.033 µM; IC50 (A549 [2]): 0.069 µM; IC50 (DU-145): 0.022 µM; IC50 (HOP-62): 0.063 µM; IC50 (HT-29): 0.079 µM; IC50 (MCF7): 0.019 µM; IC50 (SK-MEL-5): 0.018 µM; IC50 [3]: 0.026 µM; IC50 (T47D): 0.019 µM; IC50 (C180-13S): 0.02 µM; IC50 [4]: 0.048 µM; IC50 (PC-3): 0.148 µM; IC50 (COLO 205): 0.102 µM; Activity (A549 (Homo sapiens)): Active
O=C(/C=C/c1c[nH]c2ccccc12)N[C@@H](CCCCCC(=O)NO)C(=O)NCc1ccccc1 | 10.4 | 3.24 | 
CN(C)c1ccc(C(=O)N[C@@H](CCCCCC(=O)NO)C(=O)NC2(Cc3ccccc3)CCCC2)cc1 | 3 | 0.9 | 
O=C(CCCCC[C@H](NC(=O)Cc1ccc(-c2ccccc2)cc1)C(=O)NCc1ccccc1)NO | 5.13 | 2.36 | 
O=C(CCCCC[C@H](NC(=O)OCc1ccccc1)C(=O)Nc1ccc(-c2ccccc2)cc1)NO | 2.2 | 0.33 | 
O=C(CCCCC[C@H](NC(=O)c1cccs1)C(=O)NCc1ccccc1)NO | 5.2 | 0.89 | 
CN(C)c1ccc(C(=O)N[C@H](CCCCCC(=O)NO)C(=O)NCc2ccccc2)cc1 | 1 | 0.16 | 
CN(C)c1ccc(C(=O)N[C@@H](CCCCCC(=O)NO)C(=O)NCc2ccccc2)cc1 | 12 | 1.6 | Activity (MM96L [6]): Active
CN(C)c1ccc(NC(=O)[C@H](CCCCCC(=O)NO)NC(=O)OCc2ccccc2)cc1 | 0.65 | 0.61 | 
CN(C)c1ccc(NC(=O)[C@H](CCCCCC(=O)NO)NC(=O)c2ccc(C(F)(F)F)cc2)cc1 | 0.4 | 0.22 | 
O=C(CCCCC[C@H](NC(=O)c1cc2c(O)cccc2[nH]1)C(=O)NCc1ccccc1)NO | 2.21 | 0.33 | 
CN(C)c1ccc(C(=O)N[C@@H](CCCCCC(=O)NO)C(=O)Nc2cccc3cccnc23)cc1 | 0.57 | 0.02 | IC50 (SK-MEL-28): 0.073 µM; IC50 (A549 [2]): 0.148 µM; IC50 (DU-145): 0.061 µM; IC50 (HOP-62): 0.137 µM; IC50 (HT-29): 0.178 µM; IC50 (MCF7): 0.035 µM; IC50 (SK-MEL-5): 0.032 µM; IC50 [3]: 0.063 µM; IC50 (T47D): 0.045 µM; IC50 (C180-13S): 0.065 µM; IC50 [4]: 0.085 µM; IC50 (PC-3): 0.22 µM; IC50 (COLO 205): 0.223 µM
CC(C)CCNC(=O)C(CCCCCC(=O)NO)NC(=O)c1cccnc1 (stereo not drawn) | 12 | 9 | 
O=C(CCCCC[C@H](NC(=O)c1ccc(Br)cc1)C(=O)NCc1ccccc1)NO | 5.86 | 1.99 | 
CN(C)c1ccc(C(=O)NC(CCCCCC(=O)NO)C(=O)NC2CCCc3ccccc32)cc1 (stereo not drawn) | 1.81 | 0.3 | 
O=C(CCCCC[C@H](NC(=O)OCC1c2ccccc2-c2ccccc21)C(=O)NCc1ccccc1)NO | 5.37 | 3.2 | 

SMILES | IC50 (NFF) [µM] | IC50 (MM96L [1]) [µM] | also measured
O=C(CCCCC[C@H](NC(=O)c1ccc(Br)cc1)C(=O)Nc1ccc(-c2ccccc2)cc1)NO | 0.19 | 0.07 | IC50 (SK-MEL-28): 0.168 µM; IC50 (A549 [2]): 0.335 µM; IC50 (DU-145): 0.149 µM; IC50 (HOP-62): 0.261 µM; IC50 (HT-29): 0.307 µM; IC50 (MCF7): 0.149 µM; IC50 (SK-MEL-5): 0.102 µM; IC50 [3]: 0.117 µM; IC50 (T47D): 0.197 µM; IC50 (C180-13S): 0.158 µM; IC50 [4]: 0.182 µM; IC50 (PC-3): 0.531 µM; IC50 (COLO 205): 0.272 µM
O=C(CCCCC[C@H](NC(=O)c1ccc(C(F)(F)F)cc1)C(=O)NCc1ccccc1)NO | 1.61 | 0.66 | 
O=C(CCCCC[C@H](NC(=O)C12CC3CC(CC(C3)C1)C2)C(=O)NCc1ccccc1)NO | 7.13 | 3.95 | 
O=C(CCCCCC(NC(=O)c1cccnc1)C(=O)NCc1ccccc1)NO (stereo not drawn) | 24 | 9.5 | 
O=C(CCCCC[C@H](NC(=O)OCc1ccccc1)C(=O)NC1CCCc2ccccc21)NO (stereo partly drawn) | 1.7 | 1.7 | 
O=C(/C=C/c1ccccc1)N[C@@H](CCCCCC(=O)NO)C(=O)NCc1ccccc1 | 4.01 | 0.46 | 
O=C(CCCCCC(NC(=O)c1ccc([N+](=O)[O-])cc1)C(=O)NCc1ccccc1)NO (stereo not drawn) | 9 | 6 | 
O=C(CCCCC[C@H](NC(=O)c1cc2c(Br)cccc2[nH]1)C(=O)NCc1ccccc1)NO | 1.94 | 0.49 | 
O=C(CCCCC[C@H](NC(=O)c1cc2ccccc2[nH]1)C(=O)NCc1ccccc1)NO | 1.26 | 0.25 | 
O=C(CCCCC[C@H](NC(=O)c1ccc(Br)cc1)C(=O)NCc1ccncc1)NO | 5.24 | 0.83 | 
CN(C)c1ccc(C(=O)N[C@@H](CCCCCC(=O)NO)C(=O)NCc2ccccn2)cc1 | 33 | 3.6 | 
COc1ccc(CCNC(=O)C(CCCCCC(=O)NO)NC(=O)c2ccco2)cc1 (stereo not drawn) | 1.3 | 0.97 | 
O=C(CCCCC[C@H](NC(=O)OCc1ccccc1)C(=O)Nc1cccc2cccnc12)NO | 0.452 | 0.043 | IC50 (SK-MEL-28): 0.146 µM; IC50 (A549 [2]): 0.248 µM; IC50 (DU-145): 0.131 µM; IC50 (HOP-62): 0.226 µM; IC50 (HT-29): 0.334 µM; IC50 (MCF7): 0.122 µM; IC50 (SK-MEL-5): 0.07 µM; IC50 [3]: 0.118 µM; IC50 (T47D): 0.093 µM; IC50 (C180-13S): 0.124 µM; IC50 [4]: 0.194 µM; IC50 (PC-3): 0.528 µM; IC50 (COLO 205): 0.122 µM
CC(C)COC(=O)N[C@@H](CCCCCC(=O)NO)C(=O)Nc1cccc2cccnc12 | 0.081 | 0.023 | IC50 (SK-MEL-28): 0.17 µM; IC50 (A549 [2]): 0.291 µM; IC50 (DU-145): 0.13 µM; IC50 (HOP-62): 0.267 µM; IC50 (HT-29): 0.36 µM; IC50 (MCF7): 0.138 µM; IC50 (SK-MEL-5): 0.1 µM; IC50 [3]: 0.129 µM; IC50 (T47D): 0.198 µM; IC50 (C180-13S): 0.149 µM; IC50 [4]: 0.221 µM; IC50 (PC-3): 0.651 µM; IC50 (COLO 205): 0.395 µM
O=C(CCCCC[C@H](NC(=O)CCCc1c[nH]c2ccccc12)C(=O)NCc1ccccc1)NO | 7.03 | 1.85 | 
CC(C)CCNC(=O)C(CCCCCC(=O)NO)NC(=O)c1ccco1 (stereo not drawn) | 4.4 | 1.5 | 
O=C(CCCCCC(NC(=O)c1ccco1)C(=O)NCc1ccccc1)NO (stereo not drawn) | 4.6 | 0.2 | 
O=C(CCCCC[C@H](NC(=O)Cc1c[nH]c2ccccc12)C(=O)NCc1ccccc1)NO | > 2.2 | 0.33 | 
O=C(CCCCC[C@H](NC(=O)OCc1ccccc1)C(=O)NCc1ccncc1)NO | 23.3 | 4.32 | 
O=C(CCCCC[C@H](NC(=O)c1ccc(Br)cc1)C(=O)NCc1ccccn1)NO | 2.09 | 1.15 | 
